Active and inactive are the calls of the source. No cut-off for these calls is given here.
Legend:
[1] = Metabolic stability in Sprague-Dawley rat liver microsomes assessed as parent compound remaining after 90 mins in presence of NADPH by HPLC-UV-MS analysis; type: ADME, Microsome; conditions: read-out: Stability
Procedure, shortened: (§1)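 Compound incubated with rat liver microsomes in buffer containing an NADPH regenerating system. Percentage of parent remaining was determined at time points up to 180 min, and half-life was derived.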

[2] = tested on: A549; test: Induction of apoptosis in human A549 cells assessed as early apoptotic cells at 5 nM after 24 hrs by annexin V-FITC/propidium iodide staining based flow cytometry (reference value: 0.19 %); type: functional
Procedure, shortened: (§2)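 A549 cells treated at 1, 5 or 10 nM for 24 or 48 h, then analysed by flow cytometry. Quadrants: upper left necrotic, upper right late apoptotic, bottom left live, bottom right early apoptotic. Three experiments; representative results shown.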

[3] = tested on: A549; test: Induction of apoptosis in human A549 cells assessed as late apoptotic cells at 5 nM after 48 hrs by annexin V-FITC/propidium iodide staining based flow cytometry (reference value: 0.02 %); type: functional; procedure, shortened: as §2
[4] = tested on: HCT-116; test: Antiproliferative activity against human HCT116 cells assessed as cell growth inhibition measured after 48 hrs by MTT assay; type: functional, cell-based; conditions: HCT-116, 48 h
Procedure, shortened: (§3)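 Cancer cell lines exposed to compounds for 48 h; viability read by MTT assay. IC50 reported as mean ± SD from at least three independent experiments.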

[5] = tested on: A549; test: Induction of apoptosis in human A549 cells assessed as live cells at 1 nM after 48 hrs by annexin V-FITC/propidium iodide staining based flow cytometry (reference value: 99.75 %); type: functional; procedure, shortened: as §2
[6] = tested on: HepG2; test: Antiproliferative activity against human HepG2 cells assessed as cell growth inhibition measured after 48 hrs by MTT assay; type: functional, cell-based; conditions: HepG2, 48 h; procedure, shortened: as §3
[7] = tested on: A549; test: Induction of apoptosis in human A549 cells assessed as early apoptotic cells at 10 nM after 48 hrs by annexin V-FITC/propidium iodide staining based flow cytometry (reference value: 0.19 %); type: functional; procedure, shortened: as §2
[8] = tested on: A549; test: Induction of apoptosis in human A549 cells assessed as live cells at 1 nM after 24 hrs by annexin V-FITC/propidium iodide staining based flow cytometry (reference value: 99.75 %); type: functional; procedure, shortened: as §2
[9] = tested on: A549; test: Induction of apoptosis in human A549 cells assessed as necrotic cells at 10 nM after 24 hrs by annexin V-FITC/propidium iodide staining based flow cytometry (reference value: 0.03 %); type: functional; procedure, shortened: as §2
[10] = tested on: A549; test: Disruption of microtubule organization in human A549 cells assessed as microtubule spindle shrunk at 1 to 10 nM measured after 24 hrs by immunofluorescence laser confocal microscopy analysis; type: functional, cell-based
Procedure, shortened: (§4)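 A549 cells plated in confocal dishes and exposed to DMSO or compound at 1, 5 or 10 nM for 24 h. Cells were fixed, immunostained for microtubules and imaged by laser confocal microscopy. Performed three times.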

[11] = tested on: A549; test: Induction of apoptosis in human A549 cells assessed as early apoptotic cells at 10 nM after 24 hrs by annexin V-FITC/propidium iodide staining based flow cytometry (reference value: 0.19 %); type: functional; procedure, shortened: as §2
[12] = in vitro; conditions: Sprague-Dawley, rat, liver microsomes
[13] = tested on: A549; test: Induction of apoptosis in human A549 cells assessed as late apoptotic cells at 10 nM after 48 hrs by annexin V-FITC/propidium iodide staining based flow cytometry (reference value: 0.02 %); type: functional; procedure, shortened: as §2
[14] = tested on: A549; test: Induction of apoptosis in human A549 cells assessed as late apoptotic cells at 10 nM after 24 hrs by annexin V-FITC/propidium iodide staining based flow cytometry (reference value: 0.02 %); type: functional; procedure, shortened: as §2
[15] = tested on: A549; test: Induction of apoptosis in human A549 cells assessed as late apoptotic cells at 5 nM after 24 hrs by annexin V-FITC/propidium iodide staining based flow cytometry (reference value: 0.02 %); type: functional; procedure, shortened: as §2
[16] = Metabolic stability in Sprague-Dawley rat liver microsomes assessed as parent compound remaining after 60 mins in presence of NADPH by HPLC-UV-MS analysis; type: ADME, Microsome; conditions: read-out: Stability; procedure, shortened: as §1
[17] = tested on: A549; test: Antiproliferative activity against human A549 cells assessed as cell growth inhibition measured after 48 hrs by MTT assay; type: functional, cell-based; conditions: A549, 48 h; procedure, shortened: as §3
[18] = tested on: A549; test: Induction of apoptosis in human A549 cells assessed as early apoptotic cells at 5 nM after 48 hrs by annexin V-FITC/propidium iodide staining based flow cytometry (reference value: 0.19 %); type: functional; procedure, shortened: as §2
[19] = tested on: A549; test: Induction of apoptosis in human A549 cells assessed as necrotic cells at 5 nM after 48 hrs by annexin V-FITC/propidium iodide staining based flow cytometry (reference value: 0.03 %); type: functional; procedure, shortened: as §2
[20] = tested on: A549; test: Cell cycle arrest in human A549 cells assessed as increase in cell accumulation at G2/M phase measured after 24 to 48 hrs by RNase/propidium iodide staining based flow cytometry analysis; type: functional
[21] = tested on: A549; test: Cell cycle arrest in human A549 cells assessed as appearance of hypodiploid DNA content at sub G1 phase at 1 to 10 nM after 48 hrs by RNase/propidium iodide staining based flow cytometry analysis; type: functional
[22] = Metabolic stability in Sprague-Dawley rat liver microsomes assessed as parent compound remaining after 150 mins in presence of NADPH by HPLC-UV-MS analysis; type: ADME, Microsome; conditions: Sprague-Dawley, liver microsomes, read-out: Stability; procedure, shortened: as §1
[23] = tested on: A549; test: Induction of apoptosis in human A549 cells assessed as early apoptotic cells at 1 nM after 24 hrs by annexin V-FITC/propidium iodide staining based flow cytometry (reference value: 0.19 %); type: functional; procedure, shortened: as §2
[24] = tested on: A549; test: Induction of apoptosis in human A549 cells assessed as late apoptotic cells at 1 nM after 24 hrs by annexin V-FITC/propidium iodide staining based flow cytometry (reference value: 0.02 %); type: functional; procedure, shortened: as §2
[25] = tested on: A549; test: Induction of apoptosis in human A549 cells assessed as necrotic cells at 5 nM after 24 hrs by annexin V-FITC/propidium iodide staining based flow cytometry (reference value: 0.03 %); type: functional; procedure, shortened: as §2
[26] = Metabolic stability in Sprague-Dawley rat liver microsomes assessed as parent compound remaining after 30 mins in presence of NADPH by HPLC-UV-MS analysis; type: ADME, Microsome; conditions: read-out: Stability; procedure, shortened: as §1
[27] = tested on: HeLa; test: Antiproliferative activity against human HeLa cells assessed as cell growth inhibition measured after 48 hrs by MTT assay; type: functional, cell-based; procedure, shortened: as §3
[28] = tested on: A549; test: Induction of apoptosis in human A549 cells assessed as live cells at 5 nM after 48 hrs by annexin V-FITC/propidium iodide staining based flow cytometry (reference value: 99.75 %); type: functional; procedure, shortened: as §2
[29] = Half-life in Sprague-Dawley rat liver microsomes in presence of NADPH by HPLC-UV-MS analysis; type: ADME, Microsome; procedure, shortened: as §1
[30] = tested on: A549; test: Induction of apoptosis in human A549 cells assessed as late apoptotic cells at 1 nM after 48 hrs by annexin V-FITC/propidium iodide staining based flow cytometry (reference value: 0.02 %); type: functional; procedure, shortened: as §2
[31] = tested on: A549; test: Disruption of microtubule organization in human A549 cells assessed as appearance of dotted disorder formations at 10 nM measured after 24 hrs by immunofluorescence laser confocal microscopy analysis; type: functional, cell-based; procedure, shortened: as §4
[32] = tested on: A549; test: Induction of apoptosis in human A549 cells assessed as live cells at 5 nM after 24 hrs by annexin V-FITC/propidium iodide staining based flow cytometry (reference value: 99.75 %); type: functional; procedure, shortened: as §2
[33] = tested on: A549; test: Induction of apoptosis in human A549 cells assessed as necrotic cells at 1 nM after 48 hrs by annexin V-FITC/propidium iodide staining based flow cytometry (reference value: 0.03 %); type: functional; procedure, shortened: as §2

COc1ccc2c(c1O)NC(=O)CN=C2c1cc(OC)c(OC)c([Se]C)c1
remaining at 1.5 h [1]: 75.9% | Activity [2]: 13.15% | Activity [3]: 11.71% | IC50 [4]: 8.9 nM | Activity [5]: 82.83% | IC50 [6]: 12.6 nM | Activity [7]: 65.4% | Activity [8]: 94.08% | Activity [9]: 0.09% | Activity [10]: Active | Activity [11]: 23.06% | remaining at 3 h [12]: 50.4% | Activity [13]: 19.15% | Activity [14]: 0.13% | Activity [15]: 0.32% | remaining at 1 h [16]: 86.3% | IC50 [17]: 5.82 nM | Activity [18]: 28.68% | Activity [19]: 2.28% | Activity [20]: Dose-dependent effect | Activity [21]: Active | remaining at 2.5 h [22]: 57.4% | Activity [23]: 5.71% | Activity [24]: 0.17% | Activity [25]: 0.03% | remaining at 0.5 h [26]: 95.6% | IC50 [27]: 8.3 nM | Activity [28]: 57.32% | half-life [29]: 2.69 h | Activity [30]: 3.25% | Activity [31]: Active | Activity [32]: 86.5% | Activity [33]: 0.28%

Source: ChEMBL document CHEMBL4359917, “Design, synthesis, and biological evaluation of novel benzodiazepine derivatives as anticancer agents through inhibition of tubulin polymerization in vitro and in vivo” (Eur J Med Chem, 2019)
